In ChEMBL document CHEMBL3612036, “Design, Synthesis, and Cardioprotective Effects of N-Mercapto-Based Hydrogen Sulfide Donors” (J Med Chem, 2015):

Columns and labels:
Assay type in all cases: physicochemical
Details in all cases: pH 7.4, 2 h
[1] = […] peak time for H2S release in pH 7.4 PBS buffer containing 10% THF incubated for 2 hrs at room temperature in presence of 1 mM GSH by methylene blue based UV-Vis spectrometry
How it was run: (§1)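 Donor (30 mM THF stock; 0.1 mM final) was added to PBS (pH 7.4, 50 mM)/THF 9:1 containing the stated thiol, at room temperature for 2 h. 1.0 mL aliquots were taken periodically into methylene blue cocktail (zinc acetate, N,N-dimethyl-p-phenylenediamine in HCl, FeCl3 in HCl) and reacted 15 min. Absorbance was read at 670 nm and H2S quantified against a Na2S calibration curve; peak concentration and peak time were recorded.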

[2] = GSH-induced H2S release assessed as peak H2S level in pH 7.4 PBS buffer containing 10% THF incubated for 2 hrs at room temperature in presence of cysteine by methylene blue based UV-Vis spectrometry; how it was run: as §1
[3] = GSH-induced H2S release assessed as peak H2S level in pH 7.4 PBS buffer containing 10% THF incubated for 2 hrs at room temperature in presence of 1 mM GSH by methylene blue based UV-Vis spectrometry; how it was run: as §1
[4] = […] peak time for H2S release in pH 7.4 PBS buffer containing 10% THF incubated for 2 hrs at room temperature in presence of cysteine by methylene blue based UV-Vis spectrometry; how it was run: as §1

Row | SMILES | Time [1] [min] | Activity [2] [µM] | Activity [3] [µM] | Time [4] [min]
1 | CC(=O)NSC(=O)c1ccccc1 | 50 | 46.4 | 58.3 | 45
2 | Cc1ccc(C(=O)SNC(=O)c2ccccc2)cc1 | 60 | 45.4 | 39.8 | 60
3 | CC(C)C(=O)SNC(=O)c1ccccc1 | 70 | 40.7 | 58.4 | 65
4 | Cc1ccccc1C(=O)NSC(=O)c1ccccc1 | 65 | 51.4 | 57.6 | 55
5 | COc1ccc(C(=O)SNC(=O)Nc2ccccc2)cc1 | 120 | 14.1 | 26.4 | 105
6 | CC(C)(C)C(=O)SNC(=O)c1ccccc1 | 90 | 37.5 | 48.1 | 80
7 | Cc1ccccc1C(=O)SNC(=O)c1ccccc1 | 70 | 29.4 | 19.8 | 60
8 | COc1cccc(C(=O)SNC(=O)c2ccccc2)c1 | 80 | 47 | 39.5 | 55
9 | COC(=O)c1ccc(C(=O)SNC(=O)c2ccccc2)cc1 | 55 | 38.8 | 36 | 50
10 | O=C(NSC(=O)c1ccc(F)cc1)Nc1ccccc1 | 90 | 18.8 | 18.5 | 75
11 | COc1ccccc1C(=O)SNC(=O)c1ccccc1 | 80 | 29 | 34 | 60
12 | O=C(NSC(=O)C1CCCCC1)c1ccccc1 | 80 | 48.1 | 68.2 | 65
13 | CN(C)c1ccc(C(=O)SNC(=O)c2ccccc2)cc1 | 80 | 19.5 | 7.6 | 65
14 | O=C(NSC(=O)c1ccccc1)c1ccc(F)cc1 | 65 | 38.5 | 43.3 | 55
15 | Cc1ccc(C(=O)SNC(=O)Nc2ccccc2)cc1 | 130 | 16.5 | 20 | 105
16 | Cc1ccc(NC(=O)NSC(=O)c2ccccc2)cc1 | 130 | 21.8 | 27.4 | 90
17 | CCC(=O)NSC(=O)c1ccccc1 | 60 | 44.1 | 54.1 | 55
18 | CCCC(=O)NSC(=O)c1ccccc1 | 60 | 45.9 | 58.3 | 60
19 | O=C(NSC(=O)c1ccc(Cl)cc1)Nc1ccccc1 | 120 | 18.2 | 24.9 | 95
20 | O=C(Cc1ccccc1)SNC(=O)c1ccccc1 | 60 | 33.4 | 47.5 | 50
21 | CC(=O)SNC(=O)c1ccccc1 | 70 | 48.4 | 63.1 | 60
22 | Cc1cccc(C(=O)SNC(=O)c2ccccc2)c1 | 65 | 49.3 | 39.3 | 55
23 | O=C(NSC(=O)c1ccc(C(F)(F)F)cc1)c1ccccc1 | 60 | 48.3 | 28.1 | 45
24 | O=C(NSC(=O)c1cccc(Cl)c1)c1ccccc1 | 60 | 49.4 | 31.3 | 50
